Assay results from ChEMBL document CHEMBL1821678, “Synthesis and bio-activity evaluation of tetraphenyl(phenylamino) methylene bisphosphonates as antioxidant agents and as potent inhibitors of osteoclasts in vitro” (Eur J Med Chem, 2011).
≈ marks a conversion by molar mass, not a printed value.

Columns and labels:
Liver = test: Antioxidant activity in rat liver cells assessed as inhibition of Fe(2+)-asocrbate complex system-induced lipid peroxidation by TBARS assay; type: functional, cell-based
Procedure, shortened: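 Lipid peroxidation in rat liver cells induced by Fe2+–ascorbate complex; measured as thiobarbituric acid reacting substances (TBARS). Vitamin C standard; IC50 derived.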

[1] = tested on: Radical scavenging activity; test: Antioxidant activity assessed as DPPH free radical scavenging activity after 30 mins; type: functional
Procedure, shortened: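 DPPH (85 μM) added to medium containing a range of test concentrations; incubated 30 min at room temperature; decrease in absorbance read at 518 nm. Ascorbic acid served as reference for maximal decrease. Activity expressed as % inhibition of DPPH absorbance relative to standard; IC50 derived.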

[2] = Antioxidant activity assessed as potassium ferricyanide ion reducing power after 20 mins by spectrophotometry; type: functional
Procedure, shortened: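 Compounds (50–100 μM) mixed with phosphate buffer (0.2 M, pH 6.6) and 1% potassium ferricyanide, 50 °C for 20 min; 10% TCA added, centrifuged; upper layer diluted with water plus 0.1% ferric chloride; absorbance at 700 nm, higher absorbance = greater reducing power. Vitamin C standard.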

Osteoclast [3] = test: In-vitro antibone resorptive activity Sprague-Dawley rat pup long bone osteoclasts assessed as compound concentration causing inhibition of bone resorption after 24 hrs by MTT assay; type: functional
Procedure, shortened: (§1)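 Osteoclasts scraped from long bones of 1–2-day-old Sprague–Dawley rat pups into Hepes-buffered DMEM with 7–10% heat-inactivated FCS; attached 30 min to bovine cortical bone slices, unattached cells rinsed off. Treated at 10, 50, 100 and 250 μM, 37 °C, 5% CO2; harvested at 24, 48, 72 h; MTT viability read at 492 nm, triplicates; inhibitory ratio reported. Alendronate reference.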

Osteoclast [4] = test: In-vitro antibone resorptive activity Sprague-Dawley rat pup long bone osteoclasts assessed as compound concentration causing inhibition of bone resorption after 48 hrs by MTT assay; type: functional; procedure, shortened: as §1
Osteoclast [5] = test: In-vitro antibone resorptive activity Sprague-Dawley rat pup long bone osteoclasts assessed as compound concentration causing inhibition of bone resorption after 72 hrs by MTT assay; type: functional; procedure, shortened: as §1

O=C1O[C@H]([C@@H](O)CO)C(O)=C1O [ASCORBIC ACID]
IC50 (Liver): 75.2 µg/mL (≈ 427 µM) | IC50 [1]: 32.2 µg/mL (≈ 183 µM) | IC50 [2]: 2.51 µg/mL (≈ 14.3 µM)

Cc1ncc(NC(P(=O)(Oc2ccccc2)Oc2ccccc2)P(=O)(Oc2ccccc2)Oc2ccccc2)s1
IC50 (Liver): 75.2 µg/mL (≈ 127 µM) | Concentration causing inhibition of bone resorption (Osteoclast [3]): 88.4 µM | Concentration causing inhibition of bone resorption (Osteoclast [4]): 64.2 µM | inhibitory concentration (Osteoclast [5]): 48.8 µM | IC50 [1]: 58.4 µg/mL (≈ 98.6 µM) | IC50 [2]: 3.01 µg/mL (≈ 5.08 µM)

O=P(Oc1ccccc1)(Oc1ccccc1)C(Nc1ccc(F)cc1)P(=O)(Oc1ccccc1)Oc1ccccc1
IC50 (Liver): 86.2 µg/mL (≈ 146 µM) | Concentration causing inhibition of bone resorption (Osteoclast [3]): 126.1 µM | Concentration causing inhibition of bone resorption (Osteoclast [4]): 89.1 µM | inhibitory concentration (Osteoclast [5]): 56.4 µM | IC50 [1]: 48.2 µg/mL (≈ 81.8 µM) | IC50 [2]: 2.86 µg/mL (≈ 4.85 µM)

O=[N+]([O-])c1ncc(NC(P(=O)(Oc2ccccc2)Oc2ccccc2)P(=O)(Oc2ccccc2)Oc2ccccc2)s1
IC50 (Liver): 97.9 µg/mL (≈ 157 µM) | Concentration causing inhibition of bone resorption (Osteoclast [3]): 106.6 µM | Concentration causing inhibition of bone resorption (Osteoclast [4]): 87.7 µM | inhibitory concentration (Osteoclast [5]): 51.6 µM | IC50 [1]: 48.6 µg/mL (≈ 77.9 µM) | IC50 [2]: 3.54 µg/mL (≈ 5.68 µM)

O=P(Oc1ccccc1)(Oc1ccccc1)C(Nc1cccc2ncsc12)P(=O)(Oc1ccccc1)Oc1ccccc1
IC50 (Liver): 84.9 µg/mL (≈ 135 µM) | Concentration causing inhibition of bone resorption (Osteoclast [3]): 125.9 µM | Concentration causing inhibition of bone resorption (Osteoclast [4]): 95.9 µM | inhibitory concentration (Osteoclast [5]): 54.5 µM | IC50 [1]: 47.9 µg/mL (≈ 76.2 µM) | IC50 [2]: 2.44 µg/mL (≈ 3.88 µM)

O=P(Oc1ccccc1)(Oc1ccccc1)C(Nc1ccc(F)c(Cl)c1)P(=O)(Oc1ccccc1)Oc1ccccc1
IC50 (Liver): 80.6 µg/mL (≈ 129 µM) | Concentration causing inhibition of bone resorption (Osteoclast [3]): 32.7 µM | Concentration causing inhibition of bone resorption (Osteoclast [4]): 21.6 µM | inhibitory concentration (Osteoclast [5]): 10.4 µM | IC50 [1]: 32.9 µg/mL (≈ 52.7 µM) | IC50 [2]: 2.14 µg/mL (≈ 3.43 µM)

O=P(Oc1ccccc1)(Oc1ccccc1)C(Nc1ccccc1)P(=O)(Oc1ccccc1)Oc1ccccc1 [TETRAPHENYL(PHENYLAMINO)METHYLENE DIPHOSPHONATE]
IC50 (Liver): 96 µg/mL (≈ 168 µM) | Concentration causing inhibition of bone resorption (Osteoclast [3]): 201.6 µM | Concentration causing inhibition of bone resorption (Osteoclast [4]): 168.2 µM | inhibitory concentration (Osteoclast [5]): 104.4 µM | IC50 [1]: 80.6 µg/mL (≈ 141 µM) | IC50 [2]: 3.12 µg/mL (≈ 5.46 µM)

O=[N+]([O-])c1cc(NC(P(=O)(Oc2ccccc2)Oc2ccccc2)P(=O)(Oc2ccccc2)Oc2ccccc2)ccc1F
IC50 (Liver): 78.5 µg/mL (≈ 124 µM) | Concentration causing inhibition of bone resorption (Osteoclast [3]): 31.2 µM | Concentration causing inhibition of bone resorption (Osteoclast [4]): 19.1 µM | inhibitory concentration (Osteoclast [5]): 8.1 µM | IC50 [1]: 30.1 µg/mL (≈ 47.4 µM) | IC50 [2]: 2.27 µg/mL (≈ 3.58 µM)

NCCCC(O)(P(=O)(O)O)P(=O)(O)O [ALENDRONIC ACID]
INH (Osteoclast [3]): 52.7 µM | INH (Osteoclast [4]): 29.6 µM | inhibitory concentration (Osteoclast [5]): 20.4 µM

O=[N+]([O-])c1cccc(NC(P(=O)(Oc2ccccc2)Oc2ccccc2)P(=O)(Oc2ccccc2)Oc2ccccc2)c1
IC50 (Liver): 85.7 µg/mL (≈ 139 µM) | Concentration causing inhibition of bone resorption (Osteoclast [3]): 49.6 µM | Concentration causing inhibition of bone resorption (Osteoclast [4]): 28.8 µM | inhibitory concentration (Osteoclast [5]): 14.6 µM | IC50 [1]: 39.6 µg/mL (≈ 64.2 µM) | IC50 [2]: 2.09 µg/mL (≈ 3.39 µM)

COc1ccc(NC(P(=O)(Oc2ccccc2)Oc2ccccc2)P(=O)(Oc2ccccc2)Oc2ccccc2)cc1
IC50 (Liver): 89.8 µg/mL (≈ 149 µM) | Concentration causing inhibition of bone resorption (Osteoclast [3]): 138.7 µM | Concentration causing inhibition of bone resorption (Osteoclast [4]): 102.6 µM | inhibitory concentration (Osteoclast [5]): 67.7 µM | IC50 [1]: 40.7 µg/mL (≈ 67.7 µM) | IC50 [2]: 2.73 µg/mL (≈ 4.54 µM)

O=P(Oc1ccccc1)(Oc1ccccc1)C(Nc1ccc(Cl)cc1)P(=O)(Oc1ccccc1)Oc1ccccc1
IC50 (Liver): 87.5 µg/mL (≈ 144 µM) | Concentration causing inhibition of bone resorption (Osteoclast [3]): 191.4 µM | Concentration causing inhibition of bone resorption (Osteoclast [4]): 140.3 µM | inhibitory concentration (Osteoclast [5]): 71.8 µM | IC50 [1]: 41.5 µg/mL (≈ 68.5 µM) | IC50 [2]: 2.71 µg/mL (≈ 4.47 µM)
